Measurements as given in ChEMBL document CHEMBL4330056, “Synthesis and Cytotoxic and Antiviral Profiling of Pyrrolo- and Furo-Fused 7-Deazapurine Ribonucleosides” (J Med Chem, 2018).
Activity calls are given as the source filed them. The calls are words filed in the database; no cut-off is given here.

Legend:
[1] = test system: CCRF-CEM; experiment: Induction of cell cycle arrest in human CCRF-CEM cells assessed as accumulation at S phase at 5 times IC50 concentration after 24 hrs by propidium iodide-staining based flow cytometry (reference value: 41.08%); format: functional
[2] = test system: U2OS; experiment: Antiproliferative activity against human U2OS cells after 3 days by MTS assay; format: functional, cell-based; details: 72 h
[3] = test system: Human orthopneumovirus; experiment: Antiviral activity against Human respiratory syncytial virus A2 infected in Hep2 cells assessed as reduction in virus-induced cytopathic effect incubated for 4 days by CellTiter-Glo viability reagent based assay; format: functional, organism-based
[4] = Antiproliferative activity against human K562-TAX cells after 3 days by MTS assay; format: functional, cell-based; details: 72 h
[5] = test system: HL-60; experiment: Antiproliferative activity against human HL60 cells after 72 hrs by XTT assay; format: functional, cell-based; details: HL-60, 72 h
[6] = test system: Coxsackievirus B3; experiment: Antiviral activity against Human coxsackie B3 Nancy infected in human HeLa cells assessed as inhibited virus-induced cytopathic effect incubated for 2 days by XTT assay; format: functional, organism-based
[7] = test system: HCT-116; experiment: Antiproliferative activity against p53 gene knocked out human HCT116 cells after 3 days by MTS assay; format: functional, cell-based; details: HCT-116, 72 h
[8] = test system: CCRF-CEM; experiment: Induction of cell cycle arrest in human CCRF-CEM cells assessed as accumulation at G0/G1 phase at IC50 concentration after 24 hrs by propidium iodide-staining based flow cytometry (reference value: 39.70%); format: functional
[9] = test system: CCRF-CEM; experiment: Inhibition of mitosis in human CCRF-CEM cells assessed Ser10 H3 phosphorylation positive cells at IC50 concentration after 24 hrs by flow cytometry relative to total cell population (reference value: 1.36%); format: functional; design: scale not given: the % may be the effect or the level left
[10] = test system: CCRF-CEM; experiment: Induction of cell cycle arrest in human CCRF-CEM cells assessed as accumulation at subG1 phase at IC50 concentration after 24 hrs by propidium iodide-staining based flow cytometry (reference value: 3.45%); format: functional
[11] = test system: CCRF-CEM; experiment: Induction of cell cycle arrest in human CCRF-CEM cells assessed as accumulation at G2/M phase at IC50 concentration after 24 hrs by propidium iodide-staining based flow cytometry (reference value: 19.22%); format: functional
[12] = test system: CCRF-CEM; experiment: Inhibition of RNA synthesis in human CCRF-CEM cells assessed as RNA synthesis level at 5 times IC50 concentration after 24 hrs by BrU incorporation assay (reference value: 49.89%); format: functional; design: scale not given: the % may be the effect or the level left
[13] = test system: CCRF-CEM; experiment: Inhibition of mitosis in human CCRF-CEM cells assessed Ser10 H3 phosphorylation positive cells at 5 times IC50 concentration after 24 hrs by flow cytometry relative to total cell population (reference value: 1.36%); format: functional; design: scale not given: the % may be the effect or the level left
[14] = test system: Hepatitis C virus; experiment: Antiviral activity against Hepatitis C virus genotype 1b infected in human Huh-luc replicon cells after 3 days by luciferase assay; format: functional, organism-based, Hepacivirus hominis; details: subtype 1b, 72 h
[15] = test system: HCT-116; experiment: Antiproliferative activity against human HCT116 cells after 3 days by MTS assay; format: functional, cell-based; details: HCT-116, 72 h
[16] = test system: CCRF-CEM; experiment: Induction of cell cycle arrest in human CCRF-CEM cells assessed as accumulation at G2/M phase at 5 times IC50 concentration after 24 hrs by propidium iodide-staining based flow cytometry (reference value: 19.22%); format: functional
[17] = Cytotoxicity against human Hep2 cells assessed as reduction in cell viability after 3 days by CellTiter-Glo assay; format: cell-based; details: HEp-2 cells
[18] = test system: CCRF-CEM; experiment: Inhibition of DNA synthesis in human CCRF-CEM cells assessed as DNA synthesis level at 5 times IC50 concentration after 24 hrs by BrdU incorporation assay (reference value: 43.39%); format: functional; design: scale not given: the % may be the effect or the level left
[19] = test system: Hepatitis C virus; experiment: Antiviral activity against Hepatitis C virus genotype 2a infected in human Huh-luc replicon cells after 3 days by luciferase assay; format: functional, organism-based, Hepacivirus hominis; details: subtype 2a, 72 h
[20] = Antiproliferative activity against human CEM-DNR-bulk cells after 3 days by MTS assay; details: 72 h
[21] = test system: K562; experiment: Antiproliferative activity against human K562 cells after 3 days by MTS assay; format: functional, cell-based; details: K562, 72 h
[22] = test system: HeLa S3; experiment: Antiproliferative activity against human HeLaS3 cells after 72 hrs by XTT assay; format: functional, cell-based; details: HeLa S3, 72 h
[23] = test system: CCRF-CEM; experiment: Induction of cell cycle arrest in human CCRF-CEM cells assessed as accumulation at S phase at IC50 concentration after 24 hrs by propidium iodide-staining based flow cytometry (reference value: 41.08%); format: functional
[24] = test system: Human alphaherpesvirus 1; experiment: Antiviral activity against human herpesvirus 1 HF infected in African green monkey Vero cells assessed as inhibited virus-induced cytopathic effect incubated for 3 days by XTT assay; format: functional, organism-based
[25] = test system: CCRF-CEM; experiment: Induction of cell cycle arrest in human CCRF-CEM cells assessed as accumulation at G0/G1 phase at 5 times IC50 concentration after 24 hrs by propidium iodide-staining based flow cytometry (reference value: 39.70%); format: functional
[26] = test system: Influenza A virus; experiment: Antiviral activity against Influenza A virus (A/Mexico/4108/2009(H1N1)) infected in MDCK cells assessed as inhibited virus-induced cytopathic effect incubated for 2 days by XTT assay; format: functional, organism-based
[27] = test system: MRC5; experiment: Antiproliferative activity against human MRC5 cells after 3 days by MTS assay; details: MRC5, 72 h
[28] = test system: CCRF-CEM; experiment: Antiproliferative activity against human CCRF-CEM cells after 3 days by MTS assay; format: functional, cell-based; details: 72 h
[29] = test system: HepG2; experiment: Antiproliferative activity against human HepG2 cells after 72 hrs by XTT assay; format: functional, cell-based; details: HepG2, 72 h
[30] = test system: CCRF-CEM; experiment: Inhibition of RNA synthesis in human CCRF-CEM cells assessed as RNA synthesis level at IC50 concentration after 24 hrs by BrU incorporation assay (reference value: 49.89%); format: functional; design: scale not given: the % may be the effect or the level left
[31] = target: T1, Adenosine kinase (Homo sapiens, UniProt P55263); experiment: Substrate activity at recombinant human ADK assessed as compound phosphorylation at 50 uM after 20 mins in presence of [3H]-adenosine by UPLC; format: ADME
T1 sequence (P55263 whole entry): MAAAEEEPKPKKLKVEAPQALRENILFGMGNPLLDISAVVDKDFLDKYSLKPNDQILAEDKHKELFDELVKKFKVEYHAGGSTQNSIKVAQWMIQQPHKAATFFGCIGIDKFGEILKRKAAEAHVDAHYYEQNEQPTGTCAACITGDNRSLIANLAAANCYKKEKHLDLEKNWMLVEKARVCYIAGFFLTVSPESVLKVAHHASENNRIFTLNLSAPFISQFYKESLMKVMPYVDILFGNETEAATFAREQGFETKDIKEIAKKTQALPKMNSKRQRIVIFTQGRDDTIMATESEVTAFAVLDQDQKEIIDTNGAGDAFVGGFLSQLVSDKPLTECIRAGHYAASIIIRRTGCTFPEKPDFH

[32] = test system: CCRF-CEM; experiment: Inhibition of DNA synthesis in human CCRF-CEM cells assessed as DNA synthesis level at IC50 concentration after 24 hrs by BrdU incorporation assay (reference value: 43.39%); format: functional; design: scale not given: the % may be the effect or the level left
[33] = test system: BJ; experiment: Antiproliferative activity against human BJ cells after 3 days by MTS assay; details: 72 h
[34] = test system: dengue virus type 2; experiment: Antiviral activity against Dengue virus 2 Thailand/16681/84 infected in African green monkey Vero cells assessed as inhibition of virus replication incubated for 3 days by fluorescence microscopy; format: functional, organism-based
[35] = test system: A549; experiment: Antiproliferative activity against human A549 cells after 3 days by MTS assay; format: functional, cell-based; details: A549, 72 h
[36] = test system: CCRF-CEM; experiment: Induction of cell cycle arrest in human CCRF-CEM cells assessed as accumulation at subG1 phase at 5 times IC50 concentration after 24 hrs by propidium iodide-staining based flow cytometry (reference value: 3.45%); format: functional
[37] = target: T1, Adenosine kinase; experiment: Inhibition of recombinant human ADK using [3H]-adenosine as substrate after 20 mins by TLC scanner-based analysis relative to control
Method in brief: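 ADK inhibition: 50 μM adenosine substrate with 10 μM test compound and 97 ng enzyme, 20 min at 37 °C.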

**Q.** For `COc1ncnc2c1c1occc1n2[C@@H]1O[C@H](CO)[C@@H](O)[C@H]1O`, which Activity [1] is on record?
**A.** The Activity was 65.39%.

**Q.** What about the IC50 [2] of the same compound?
**A.** The IC50 was 430 nM.

**Q.** What about the Activity [3] of the same compound?
**A.** The Activity was “inactive”.

**Q.** What about the IC50 [4] of the same compound?
**A.** Its IC50 is 300 nM.

**Q.** What about the IC50 [5] of the same compound?
**A.** The IC50 was 700 nM.

**Q.** What about the Activity [6] of the same compound?
**A.** Its Activity is “inactive”.

**Q.** And the IC50 [7]?
**A.** Its IC50 is 300 nM.

**Q.** And the Activity [8]?
**A.** Its Activity is 41.52%.

**Q.** And the Activity [9]?
**A.** Its Activity is 0.56%.

**Q.** What about the Activity [10] of the same compound?
**A.** Its Activity is 4.23%.

**Q.** What about the Activity [11] of the same compound?
**A.** Its Activity is 16.65%.

**Q.** What about the Activity [12] of the same compound?
**A.** Its Activity is 4.3%.

**Q.** What about the Activity [13] of the same compound?
**A.** Its Activity is 0.58%.

**Q.** What about the EC50 [14] of the same compound?
**A.** The EC50 was 380 nM.

**Q.** And the IC50 [15]?
**A.** The IC50 was 280 nM.

**Q.** And the Activity [16]?
**A.** The Activity was 14.07%.

**Q.** What about the CC50 at 72 h [17] of the same compound?
**A.** The CC50 at 72 h was greater than 44400 nM.

**Q.** And the Activity [18]?
**A.** The Activity was 52.74%.

**Q.** And the EC50 [19]?
**A.** Its EC50 is 290 nM.

**Q.** And the IC50 [20]?
**A.** The IC50 was 3120 nM.

**Q.** What about the IC50 [21] of the same compound?
**A.** The IC50 was 320 nM.

**Q.** And the IC50 [22]?
**A.** Its IC50 is 2310 nM.

**Q.** And the Activity [23]?
**A.** Its Activity is 41.82%.

**Q.** And the Activity [24]?
**A.** Its Activity is “inactive”.

**Q.** What about the Activity [25] of the same compound?
**A.** The Activity was 20.54%.

**Q.** And the Activity [26]?
**A.** The Activity was “inactive”.

**Q.** What about the IC50 [27] of the same compound?
**A.** Its IC50 is 13400 nM.

**Q.** What about the IC50 [28] of the same compound?
**A.** The IC50 was 180 nM.

**Q.** What about the IC50 [29] of the same compound?
**A.** Its IC50 is 2410 nM.

**Q.** And the Activity [30]?
**A.** The Activity was 25.36%.

**Q.** What about the Activity [31] of the same compound?
**A.** The Activity was 35%.

**Q.** And the Activity [32]?
**A.** The Activity was 42.65%.

**Q.** What about the IC50 [33] of the same compound?
**A.** Its IC50 is 1090 nM.

**Q.** What about the Activity [34] of the same compound?
**A.** The Activity was “inactive”.

**Q.** What about the IC50 [35] of the same compound?
**A.** Its IC50 is 1930 nM.

**Q.** What about the Activity [36] of the same compound?
**A.** The Activity was 6.82%.

**Q.** And the IC50 [37]?
**A.** Its IC50 is greater than 10000 nM.
